# Assay outcomes as filed in PubChem.
# NPY Y2 blocker – antagonists of human neuropeptide Y receptor Y2 | NPY-Y2 expressing cells, antagonist mode | 140,000 compounds, 0.99% hits | inhibition, % at 2.7 µM; in the data active means inhibition above about 17%;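 further: 0% = vehicle with agonist challenge and 100% = reference antagonist with challenge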
# Target sequence (P49146 whole entry, looked up): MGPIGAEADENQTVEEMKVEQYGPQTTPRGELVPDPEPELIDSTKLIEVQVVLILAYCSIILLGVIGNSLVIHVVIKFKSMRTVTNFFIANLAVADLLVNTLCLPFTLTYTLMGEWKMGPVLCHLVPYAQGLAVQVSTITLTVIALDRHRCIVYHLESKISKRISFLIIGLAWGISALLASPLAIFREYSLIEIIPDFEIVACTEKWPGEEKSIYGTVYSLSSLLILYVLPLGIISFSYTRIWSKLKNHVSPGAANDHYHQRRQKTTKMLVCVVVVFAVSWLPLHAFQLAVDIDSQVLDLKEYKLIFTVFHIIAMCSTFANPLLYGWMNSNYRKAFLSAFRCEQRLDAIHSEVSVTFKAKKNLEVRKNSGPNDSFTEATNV
# NPY1 pot ag – potentiates or activates human NPY-Y1 receptor | P25929 | NPY-Y1 expressing cells, potentiator/agonist activation | 220,000 compounds, 0.37% hits | AID 1304 | activation, % at 3.6 µM; in the data active means activation above about 33%, passing the limit was not always enough;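 further: cells stimulated with NPY at EC10 then isoproterenol at EC100; 0% = low agonist plus stimulus and 100% = saturating agonist plus stimulus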
# NPY2 pot ag – potentiators or agonists of human neuropeptide Y receptor Y2; cells expressing NPY-Y2, potentiator/agonist read-out; P49146; 220,000 compounds, 0.45% hits; activation, % at 3.6 µM; in the data active means activation above about 27%;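 further: cells stimulated with NPY near EC25 plus isoproterenol at EC100; 0% = vehicle plus submaximal agonist and 100% = vehicle plus saturating agonist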
# NPY-Y1 antag – blocks the human neuropeptide Y Y1 receptor; P25929; HEK293-CNG Y1 cells, membrane potential fluorescence; NPY at EC95, then isoproterenol; inhibition, % at 3.6 µM; 200,000 compounds, 1% hits;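 active means inhibition above the campaign mean inhibition of all tested compounds plus 3 SD, cut at about 20% in these data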;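 further: 0% = DMSO wells given NPY plus isoproterenol and 100% = isoproterenol alone without NPY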
#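 Test system: HEK293 cells co-expressing NPY Y1 receptor and cyclic-nucleotide gated channel; Also added: NPY (25 nM), isoproterenol (1 µM), Ro 20-1724 (25 µM); Compound dosing: one concentration, 3.6 µM, in 0.4% DMSO; Timing: dye 3 h, compound 60 min room temperature, stimulation 45 min; Technique: Membrane-potential fluorescent dye readout.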
# The depositor's hits bear a star; . = no result shown. In the library only some 1.8% were active in any assay of this set; here they are far more common.
SMILES,NPY Y2 blocker,NPY1 pot ag,NPY2 pot ag,NPY-Y1 antag
Cc1ccc(C(C(=O)NC(C)(C)C)N(Cc2ccco2)C(=O)Cn2nnc(-c3cccs3)n2)cc1 (stereo not given),34*,-132,-42,20*
CC1CN(C(=O)C2CC2)C(C)CN1C(=O)C1CC1 (stereo not given),-1,3,12,2
O=C(COc1ccc([N+](=O)[O-])cc1)N(Cc1ccccc1)Cc1ccccc1,23*,-16,-8,21*
CN(C)c1nc(NCc2ccccc2)nc(SCC(=O)Nc2ccccc2Cl)n1,43*,2,-3,26*
O=C(O)COc1ccc2c(-c3ccccc3)cc(=O)oc2c1,7,-23,-41,20*
Cc1ccccc1NC(=O)C(c1ccccc1)C1CCCC1 (stereo not given),23*,-19,-8,26*
COc1ccccc1NC(=O)CNc1ccc(F)c(Cl)c1,0,11,-9,7
CC(C)CCOC(=O)/C(=C/c1ccco1)NC(=O)/C=C/c1ccccc1,18*,-47,-19,21*
CCC(C)(C)c1ccc(OCCCC[n+]2cccc(C)c2)c(C(C)(C)CC)c1,.,-28,-18,1
COC(=O)c1ccc(NC(=S)NC2CC3CCC2C3)cc1 (stereo not given),0,16,9,-2
O=C(OCc1nnc(-c2ccccc2)o1)C1CC(=O)N(Cc2ccco2)C1 (stereo not given),.,-6,-8,5
CCOc1ccc(NC(=O)C2CCCN(C)C2)cc1 (stereo not given),.,11,-4,.
O=C(CN1c2ccccc2Sc2ccccc21)NNC(=O)Nc1ccc(Cl)c(Cl)c1,.,-17,6,.
COCCCNCC(O)COc1cccc2[nH]c(C)cc12 (stereo not given),.,108*,101*,-14
CC1(C)Cc2cccc(OCC(O)CNCc3ccccn3)c2O1 (stereo not given),5,80*,66*,-6
CC(C)(C)C(=O)Nc1nc2cc3c(cc2s1)OCO3,.,27,20,.
CCNc1nc(N2CCCC2)nc(N2CCCC2)n1,.,19,-15,15
CNC(=S)N(CCc1c(C)[nH]c2ccc(C)cc12)Cc1cccs1,.,43*,31*,-9
CC1CCN(C(=S)c2cn(Cc3ccccc3F)c3ccccc23)CC1,29*,-7,-17,45*
C=CCc1ccccc1OCC(O)CN1CCN(Cc2ccc3c(c2)OCO3)CC1 (stereo not given),7,92*,87*,-16
c1ccc(Cn2c(CNc3nc4ccccc4n3CCN3CCCCC3)nc3ccccc32)cc1,27*,-29,-6,17
CC(C)(C)c1ccccc1OCCCCN1CCCC1,6,-12,1,12
C=CCn1cc(/C=N/Nc2nc3ccccc3[nH]2)c2ccccc21,-3,48*,47*,-7
CCC(C)(C(=O)NC1CCCC1)N(Cc1cccs1)C(=O)Cc1cccs1 (stereo not given),38*,-30,8,37*
COc1ccc(CN(CCN(C)C)Cc2ccccc2)c(OC)c1,20*,-17,-14,23*
SMILES,NPY Y2 blocker,NPY1 pot ag,NPY2 pot ag,NPY-Y1 antag
COc1ccc(C(C)(C)C)cc1S(=O)(=O)n1ccnc1C,.,4,4,2
CCCCn1[nH]c(-c2ccccc2)cc1=O,1,-4,-19,-1
O=C(COc1cccnc1[N+](=O)[O-])c1ccc(Cl)s1,.,8,-22,.
CN(C)/C=N/C1=C(C#N)C(c2cccs2)c2ccc3ccccc3c2O1 (stereo not given),.,-14,-29,3
COc1ccc(Cl)cc1N(C(C)C(=O)NC1CCCC1)S(C)(=O)=O (stereo not given),.,-9,6,-2
CCOC(=O)c1c(C)oc2ccc(O)c(CN(C)C)c12,6,61*,53*,-8
N#Cc1c(N2CCN(C(=O)c3ccccc3Cl)CC2)nc(-c2ccccc2)c2c1CCCC2,7,5,1,6
CCOc1ccc2nc(COC(=O)c3ccncc3)c(C(=O)c3ccccc3)[n+]([O-])c2c1,.,5,8,.
CCn1cc(C(=O)O)c(=O)c2cnc(N3CCN(C(=S)Nc4ccccc4C(F)(F)F)CC3)nc21,.,9,-9,.
COc1ccc(Cl)cc1-n1c(C)ccc1C,0,11,18,-3
COc1ccc(OCCCNCCc2ccccc2)cc1,.,0,-11,21*
CCc1cccc(CC)c1NC(=O)COC(=O)c1cccc(-c2ccc(OC(C)=O)cc2)c1,3,-27,-8,7
Cc1ccc(C(=O)NCc2ccccn2)cc1Cl,.,6,6,0
CCN1CCN(CC(O)COc2ccc3c(c2)CCC3)CC1 (stereo not given),0,-3,-12,1
CN1C=CC=C/C1=C1\SC(=S)N(c2ccccc2)C1=O,0,-8,11,-3
N#Cc1c(NC(=O)CSc2nnc(-c3ccco3)n2-c2ccccc2)sc2c1CCC2,1,111*,43*,-4
FC(F)(F)c1cccc(NC(=S)NNC(=S)Nc2ccc(Cl)cc2)c1,.,74*,45*,.
C[C@@H]1CCC[C@H](C)N1Cc1nc(Cc2ccccc2Cl)no1,.,-4,11,4
Cc1cc(C)n(-c2nc(SCCN(C)C)c3c4c(sc3n2)CCCC4)n1,101*,-181,-53,92*
Cc1ccccc1C(=O)OCCN(C)Cc1ccccc1,.,-5,4,8
O=C(c1ccc(F)cc1)c1ccc(N2CCCC2)cc1,3,-6,-8,21*
COc1ccc(S(=O)(=O)N2CCCN(CC(=O)Nc3ccc(OC)c(Cl)c3)CC2)cc1,18*,-46,-21,38*
Cc1cc(C)n(-c2ccc(F)cc2CN2CCN(C3CCCC3)C(CCO)C2)n1 (stereo not given),.,17,-10,20*
CC(CCc1ccccc1)NC(=O)COC(=O)c1ccc(S(C)(=O)=O)c([N+](=O)[O-])c1 (stereo not given),.,66*,52*,-6
CCCn1c(=O)c2ccccc2n2c(SCc3cc(=O)n4ccsc4n3)nnc12,3,1,-1,21*
SMILES,NPY Y2 blocker,NPY1 pot ag,NPY2 pot ag,NPY-Y1 antag
O=C(NC1CCCCC1)C(c1ccco1)N(Cc1cccs1)C(=O)Cn1nnc2ccccc21 (stereo not given),42*,-37,0,51*
Cc1cc(C)c2c(N=NN3CCOCC3)[nH]nc2n1,-1,-1,17,-3
c1cc2c3c(cccc3c1)NC1(CCC3(CC1)Nc1cccc4cccc(c14)N3)N2,.,60*,56*,.
CCCCC(=O)Nc1nc2c(OC)cc([N+](=O)[O-])cc2s1,.,39*,33*,-11
CC1(C)CC(=O)c2cnc3c(C#N)cnn3c2C1,.,14,4,1
Cc1ccc(C(C(=O)NC2CCCCC2)N(Cc2ccco2)C(=O)C2COc3ccccc3O2)o1 (stereo not given),20*,5,4,28*
